A value given as a limit tells only on which side of the number the result lay.

Assay [1] relates to Cricetinae gen. sp. The assay is described as follows: ED50 of retinoid required to effect reversal of keratinization. It is filed as functional. Summed up:
(§1)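 Tracheas from Syrian golden hamsters kept on a vitamin A deficient diet from birth to 30–32 days old. Cultured serum-free (CMRL 1066 with insulin, hydrocortisone, glutamine, antibiotics), one explant per dish, 50% O2/45% N2/5% CO2, 36 °C, rocked. 3 days without retinoid, then 7 days with retinoid, medium renewed three times. Histology on day 10. Active means keratin/keratohyaline granules absent. Usually duplicate, 6–7 tracheas per concentration.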

For assay [2], the system named is Cricetinae gen. sp. The assay is described as follows: Total cultures(1) versus active (13)at 10e-9 M conc. in hamster tracheal organ culture assay (TOC). It is filed as functional, Trachea. Summed up: as §1
Assay [3] concerns the target T1, Ornithine decarboxylase (Mus musculus) (UniProt P00860).
T1 sequence (whole entry): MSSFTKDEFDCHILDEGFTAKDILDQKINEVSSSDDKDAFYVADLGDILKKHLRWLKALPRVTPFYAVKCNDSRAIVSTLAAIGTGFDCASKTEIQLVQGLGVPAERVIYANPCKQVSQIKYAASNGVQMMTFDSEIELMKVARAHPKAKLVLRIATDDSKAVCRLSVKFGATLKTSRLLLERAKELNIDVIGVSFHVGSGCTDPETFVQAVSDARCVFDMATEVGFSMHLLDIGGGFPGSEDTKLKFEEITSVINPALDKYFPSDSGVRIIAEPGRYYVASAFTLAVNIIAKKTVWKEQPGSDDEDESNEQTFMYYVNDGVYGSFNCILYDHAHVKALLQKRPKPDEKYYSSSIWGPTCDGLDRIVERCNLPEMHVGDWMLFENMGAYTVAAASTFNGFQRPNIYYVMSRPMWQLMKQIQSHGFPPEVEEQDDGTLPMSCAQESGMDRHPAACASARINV
The assay is described as follows: Percent inhibition of the induction of ornithine decarboxylase in mouse dorsal epidermis (ODC assay). It is filed as functional.

Assay [4] deals with Cricetinae gen. sp. The assay is described as follows: Total cultures(2) versus active(12) at 10e-8 M conc. in hamster tracheal organ culture assay (TOC). Format: functional, Trachea. Summed up: as §1
Assay [5] has as its system Cricetinae gen. sp. The assay is described as follows: Total cultures(0) versus active(12)at 10e-10 M conc. in hamster tracheal organ culture assay (TOC). It is filed as functional, Trachea. Summed up:
as §1

The target of assay [6] is T1, Ornithine decarboxylase (Mus musculus). The assay is described as follows: Percent inhibition of the induction of ornithine decarboxylase at 17 nmol dose in mouse dorsal epidermis (ODC assay). Format: functional.
Assay [7] relates to Cricetinae gen. sp. The assay is described as follows: Relative potency with respect to retinoic acid in hamster tracheal organ culture assay (TOC). It is filed as functional, Cricetulus griseus, Trachea.
Assay [8] concerns Cricetinae gen. sp. The assay is described as follows: Total cultures(11) versus active (5) at 10e-8 M conc. in hamster tracheal organ culture assay (TOC). It is filed as functional, Trachea. Summed up:
as §1

The test system of assay [9] is Cricetinae gen. sp. The assay is described as follows: Total cultures(13) versus active (5) at 10e-9 M conc. in hamster tracheal organ culture assay (TOC). Format: functional, Trachea. Summed up: as §1
In assay [10] the test system is Cricetinae gen. sp. The assay is described as follows: Total cultures (13) versus active (4) at 10e-10 M conc. in hamster tracheal organ culture assay (TOC). Format: functional, Trachea. Summed up:
as §1

Assay [11] has as its target T1, Ornithine decarboxylase (Mus musculus). The assay is described as follows: Percent inhibition of the induction of ornithine decarboxylase at 1.7 nmol in mouse dorsal epidermis (ODC assay). Format: functional.
Assay [12] concerns Cricetinae gen. sp. The assay is described as follows: Total cultures(6) versus active(6) at 10e-8 M conc. in hamster tracheal organ culture assay (TOC). Format: functional, Trachea. In a few lines:
as §1

The subject of assay [13] is Cricetinae gen. sp. The assay is described as follows: Total cultures(4) versus active(13) at 10e-10 M conc. in hamster tracheal organ culture assay (TOC). Format: functional, Trachea. Summed up:
as §1

Assay [14] concerns Cricetinae gen. sp. The assay is described as follows: Total cultures(0) versus active(7) at 10e-11 M conc. in hamster tracheal organ culture assay (TOC). Format: functional, Trachea. In a few lines:
as §1

In assay [15] the test system is Cricetinae gen. sp. The assay is described as follows: Total cultures(13) versus active(13) at 10e-9 M conc. in hamster tracheal organ culture assay (TOC). It is filed as functional, Trachea. Summed up:
as §1

For assay [16], the system named is Cricetinae gen. sp. The assay is described as follows: Total cultures(11) versus active(13) at 10e-9 M conc. in hamster tracheal organ culture assay (TOC). Format: functional, Trachea. Summed up: as §1
In assay [17] the test system is Cricetinae gen. sp. The assay is described as follows: Total cultures (1)versus active(6) at 10e-11 M conc. in hamster tracheal organ culture assay (TOC). Format: functional, Trachea. In a few lines: as §1
The test system of assay [18] is Cricetinae gen. sp. The assay is described as follows: Total cultures(9) versus active(14) at 10e-10 M conc. in hamster tracheal organ culture assay (TOC). Format: functional, Trachea. Summed up: as §1
The test system of assay [19] is Cricetinae gen. sp. The assay is described as follows: Total cultures(0) versus active(6) at 10e-11 M conc. in hamster tracheal organ culture assay (TOC). It is filed as functional, Trachea. In a few lines: as §1
For assay [20], the system named is Cricetinae gen. sp. The assay is described as follows: Total cultures(3) versus active(11) at 10e-10 M conc. in hamster tracheal organ culture assay (TOC). Format: functional, Trachea. Summed up:
as §1

Assay [21] deals with Cricetinae gen. sp. The assay is described as follows: Total cultures(12) versus active(12) at 10e-9 M conc. in hamster tracheal organ culture assay (TOC). It is filed as functional, Trachea. Summed up:
as §1

For assay [22], the system named is Cricetinae gen. sp. The assay is described as follows: Total cultures(14) versus active (6) at 10e-10 M conc. in hamster tracheal organ culture assay (TOC). Format: functional, Trachea. In a few lines:
as §1

The test system of assay [23] is Cricetinae gen. sp. The assay is described as follows: Total cultures(13) versus active (13) at 10e-8 M conc. in hamster tracheal organ culture assay (TOC). It is filed as functional, Trachea. Summed up: as §1
For assay [24], the system named is Cricetinae gen. sp. The assay is described as follows: Total cultures(14) versus active (10) at 10e-9 M conc. in hamster tracheal organ culture assay (TOC). It is filed as functional, Trachea. Summed up:
as §1

In assay [25] the test system is Cricetinae gen. sp. The assay is described as follows: Total cultures(13) versus active (8) at 10e-10 M conc. in hamster tracheal organ culture assay (TOC). It is filed as functional, Trachea. Summed up:
as §1

Assay [26] concerns Cricetinae gen. sp. The assay is described as follows: Total cultures(12) versus active (10) at 10e-9 M conc. in hamster tracheal organ culture assay (TOC). It is filed as functional, Trachea. In a few lines:
as §1

For assay [27], the system named is Cricetinae gen. sp. The assay is described as follows: Total cultures(6) versus active (2) at 10e-11 M conc. in hamster tracheal organ culture assay (TOC). It is filed as functional, Trachea. Summed up: as §1
Assay [28] deals with Cricetinae gen. sp. The assay is described as follows: Total cultures(7) versus active (7) at 10e-8 M conc. in hamster tracheal organ culture assay (TOC). Format: functional, Trachea. In a few lines: as §1
Assay [29] has as its system Cricetinae gen. sp. The assay is described as follows: Total cultures(13) versus active (11) at 10e-8 M conc. in hamster tracheal organ culture assay (TOC). It is filed as functional, Trachea. Summed up: as §1
Assay [30] has as its system Cricetinae gen. sp. The assay is described as follows: Total cultures(14) versus active (6) at 10e-9 M conc. in hamster tracheal organ culture assay (TOC). Format: functional, Trachea. Summed up:
as §1

In assay [31] the test system is Cricetinae gen. sp. The assay is described as follows: Total cultures(14) versus active (5) at 10e-10 M conc. in hamster tracheal organ culture assay (TOC). Format: functional, Trachea. Summed up: as §1
For assay [32], the target named is T1, Ornithine decarboxylase (Mus musculus). The assay is described as follows: Percent inhibition of the induction of ornithine decarboxylase at 170 nmol in mouse dorsal epidermis (ODC assay). Format: functional.

Take `CCOC(=O)c1ccc(/C(F)=C(C)\C=C\C2=C(C)CCCC2(C)C)cc1`: the ED50 in assay [1] worked out at 20 pM. For the same compound, the Active/total cultures came out at 8% in [2], 17% in [4] and 0% in assay [5]. The inhibition of control in [3] stood at 5%; in assay [6], 16%. In assay [7], this compound yielded a Relative activity of under 0.1.

On to `CC1=C(/C=C/C(C)=C/c2ccc(C(=O)O)o2)C(C)(C)CCC1`, for which the Active/total cultures in assay [8] is 45%; in assay [9], 38%; in [10], 31%. In addition, the ED50 in assay [1] worked out at 20 pM. For the same compound, the inhibition of control in assay [11] came to 7%; in [6] it was 5%. Moreover, in assay [7], the Relative activity is reported as <<0.1.

In the case of `CCOC(=O)c1ccc(/C=C(C)/C=C/C2=C(C)CCCC2(C)C)cc1`, the ED50 in [1] came to 6 pM. For the same compound, the Active/total cultures in assay [12] was 100%; in assay [13] it was 31%; in assay [14], 0%; in [15] it was 100%. In assay [6], this compound gave an inhibition of control of 80%. Besides, the Relative activity in [7] amounted to 1.

Regarding `CCOC(=O)c1ccc(/C=C(C)/C=C/C2=C(C)CCCC2(C)C)c(F)c1`, the ED50 in assay [1] came to 6 pM. Also, the Active/total cultures in assay [12] is given as 100%; in assay [16] it was 85%; in assay [17], 17%; in assay [18] it was 64%. In addition, the inhibition of control was determined as 8% in assay [11] and 46% in assay [6]. The compound also showed a Relative activity in [7] of 5.

On to `CC1=C(/C=C/C(C)=C/c2ccc(C(=O)O)cc2F)C(C)(C)CCC1`, for which the ED50 in assay [1] turned out to be 6 pM. In addition, the Active/total cultures in [19] is on record as 0%; in [12], 100%; in [20], 27%; in assay [21], 100%. In addition, the inhibition of control worked out at 37% in assay [11] and 78% in assay [6]. The Relative activity in assay [7] amounted to 5.

Consider `CCOC(=O)c1ccc(/C=C(C)/C=C/C2=C(C)CCCC2(C)C)s1`, for which the ED50 in assay [1] came out at 20 pM. Besides, the Active/total cultures worked out at 43% in [22], 100% in assay [23] and 71% in assay [24]. The results for the inhibition of control in assay [11] and in [6] were 67% and 77%, respectively. Also, the Relative activity in assay [7] amounted to 3.

Consider `CC1=C(/C=C/C(C)=C\c2ccc(C(=O)O)cc2)C(C)(C)CCC1`, for which, in [1], the ED50 came to 10 pM. The values for the inhibition of control in assay [11], in [3] and in assay [6] were 33%, 64% and 43%, respectively. In addition, the Relative activity in assay [7] is listed as under 0.1.

As for `CCOC(=O)c1ccc(/C=C(C)/C=C/C2=C(C)CCCC2(C)C)c(OC)c1`, in assay [1], the ED50 amounted to 6 pM. Besides, the Active/total cultures in assay [25] worked out at 62%; in [26], 83%; in [27] it was 33%; in [28], 100%. Further, the inhibition of control in assay [11] stood at 21%; in assay [6], 39%. In addition, the Relative activity in assay [7] was 5.

Consider `CCOC(=O)c1ccc(/C=C(C)\C=C\C2=C(C)CCCC2(C)C)s1`, for which the ED50 in assay [1] stood at 20 pM. Further, the Active/total cultures is reported as 85% in [29], 43% in assay [30] and 36% in assay [31]. The figures for the inhibition of control in assay [11] and in assay [6] were 35% and 76%, respectively. For the same compound, the Relative activity in assay [7] was found to be 0.3.

As to `CC1=C(/C=C/C(C)=C/c2ccc(C(=O)O)cc2)C(C)(C)CCC1`, the figures for the inhibition of control in assay [32], in [11] and in assay [6] were 87%, 62% and 69%, respectively. Also, in assay [7], the Relative activity is 2.

For the origin of these results see ChEMBL document CHEMBL1122284, “Aromatic retinoic acid analogues. 2. Synthesis and pharmacological activity” (1983).
